{"data": "Assay results gathered from unrelated publications", "RET V804L": "Proto-oncogene tyrosine-protein kinase receptor Ret (RET, Homo sapiens, UniProt P07949, V804L)", "RET V804M": "Proto-oncogene tyrosine-protein kinase receptor Ret (RET, Homo sapiens, UniProt P07949, V804M)", "RET M918T": "Proto-oncogene tyrosine-protein kinase receptor Ret (RET, Homo sapiens, UniProt P07949, M918T)"}
{"Structure (SMILES)": "CN(C)CC#Cc1ccc(OCCCc2sc(N3CCc4cccc(C(=O)Nc5nc6ccccc6s5)c4C3)nc2C(=O)O)c(F)c1", "target": "Proto-oncogene tyrosine-protein kinase receptor Ret (RET, Homo sapiens, UniProt P07949)", "observed": "cell-free assay", "method": "competition with immobilised ligand", "concentration": "1 µM", "remaining binding": "100%"}
{"Structure (SMILES)": "CN(C)c1nccc(-c2cnn3ncccc23)n1", "target": "RET V804L", "observed": "binding", "concentration": "1 µM", "remaining binding": "99%"}
{"Structure (SMILES)": "COc1cc(-c2cn(C3CCc4c(F)cccc4N(CC(F)(F)F)C3=O)nn2)ccc1-n1cnc(C)c1 (centres unmarked)", "target": "RET V804M", "observed": "cell-free assay", "method": "competition with immobilised ligand", "concentration": "1 µM", "remaining binding": "88%"}
{"Structure (SMILES)": "COc1ccnn2ncc(-c3ccnc(N(C)C)n3)c12", "target": "RET V804M", "observed": "binding", "concentration": "1 µM", "remaining binding": "100%"}
{"Structure (SMILES)": "CO[C@@H](C)c1c(Nc2ccc([C@H](N(C)C(=O)C3CCS(=O)(=O)CC3)C(F)(F)F)cc2)cnc2cc(Cl)nn12", "target": "RET V804M", "observed": "cell-free assay", "method": "competition with immobilised ligand", "concentration": "1 µM", "remaining binding": "94%"}
{"Structure (SMILES)": "O=C(c1ccc(Nc2ncc(Cl)c(-c3ccc(Cl)s3)n2)cc1)N1CCC(N2CCCC2)CC1", "target": "RET V804M", "observed": "binding", "method": "competition with immobilised ligand", "concentration": "1 µM", "remaining binding": "12%"}
{"Structure (SMILES)": "O=C(N[C@H]1CCCCC/C=C\\C2C[C@@]2(C(=O)O)NC(=O)[C@@H]2C[C@@H](Oc3ccncc3)CN2C1=O)OC1CCCC1 (some centres unmarked)", "target": "RET M918T", "observed": "binding", "method": "competition with immobilised ligand", "concentration": "1 µM", "remaining binding": "96%"}
{"Structure (SMILES)": "CNC(=O)[C@@H]1CC[C@@H](n2c(-c3ccc4cnccc4c3)nc3ccc(C(=O)NCc4cccc(C(N)=O)c4)cc32)C1", "target": "RET M918T", "observed": "binding", "method": "competition with immobilised ligand", "concentration": "1 µM", "remaining binding": "98%"}
{"Structure (SMILES)": "N[C@H]1CCN(c2nccc(-c3cnn4ncccc34)n2)C1", "target": "RET V804M", "observed": "binding", "concentration": "1 µM", "remaining binding": "100%"}
{"Structure (SMILES)": "COc1cc(-c2cn(C3CCc4ccccc4N(CC(F)(F)F)C3=O)nn2)ccc1-n1ccc(C)n1 (centres unmarked)", "target": "RET V804M", "observed": "cell-free assay", "method": "competition with immobilised ligand", "concentration": "1 µM", "remaining binding": "100%"}
{"Structure (SMILES)": "CN(CCCC(F)(F)F)c1nccc(-c2cnn3ncccc23)n1", "target": "RET V804L", "observed": "binding", "concentration": "1 µM", "remaining binding": "100%"}
{"Structure (SMILES)": "O=C(NCCCN1CCOCC1)c1ccc(Nc2ncc(Cl)c(-c3ccc(Cl)s3)n2)cc1", "target": "RET V804L", "observed": "binding", "method": "competition with immobilised ligand", "concentration": "1 µM", "remaining binding": "13%"}
{"Structure (SMILES)": "COc1cnc(Nc2cccc(S(N)(=O)=O)c2)nc1N1CCN(c2ccccc2)C(=O)C1", "target": "RET M918T", "observed": "binding", "method": "competition with immobilised ligand", "concentration": "1 µM", "remaining binding": "100%"}
{"Structure (SMILES)": "Cc1cnc(Nc2ccc(C(=O)N3CCC(N4CCCC4)CC3)cc2)nc1-c1cc2ccccc2s1", "target": "RET V804M", "observed": "binding", "method": "competition with immobilised ligand", "concentration": "1 µM", "remaining binding": "25%"}
{"Structure (SMILES)": "C=CC(=O)N1CCC(C(=O)NCC(=O)N2CCN(c3nc(-c4cnc(N)nc4C(F)F)nc(N4CCOCC4)n3)CC2)CC1", "target": "RET V804M", "observed": "binding", "method": "competition with immobilised ligand", "concentration": "1 µM", "remaining binding": "100%"}
{"Structure (SMILES)": "FC(F)(F)c1ccc2c(c1)nc(-c1cccnc1)n2C1CC1", "target": "RET V804L", "observed": "cell-free assay", "method": "competition with immobilised ligand", "concentration": "1 µM", "remaining binding": "81%"}
{"Structure (SMILES)": "C[C@H]1CCN(c2nccc(-c3cnn4ncccc34)n2)C1", "target": "RET M918T", "observed": "binding", "concentration": "1 µM", "remaining binding": "100%"}
{"Structure (SMILES)": "c1cncc(-c2cccc(Nc3nccc(NC4CCCCC4)n3)c2)c1", "target": "RET V804M", "observed": "binding", "method": "competition with immobilised ligand", "concentration": "10 µM", "remaining binding": "8.8%"}
{"Structure (SMILES)": "CCN1CCN(Cc2ccc(C(=O)Nc3ccc(C)c(Oc4ccc5c(c4)CC(=O)N5)c3)cc2C(F)(F)F)CC1", "target": "RET V804M", "observed": "binding", "method": "competition with immobilised ligand", "concentration": "1 µM", "remaining binding": "67%"}
{"Structure (SMILES)": "O=C(NCC1CCOCC1)c1n[nH]cc1NC(=O)c1c(F)cccc1F", "target": "RET V804L", "observed": "binding", "method": "competition with immobilised ligand", "concentration": "1 µM", "remaining binding": "100%"}
